{"source": "ChEMBL document CHEMBL3804820", "about": "“2-hydroxyisoquinoline-1,3(2H,4H)-diones (HIDs) as human immunodeficiency virus type 1 integrase inhibitors: Influence of the alkylcarboxamide substitution of position 4” (Eur J Med Chem, 2016)", "key": {"[1]": {"system": "Human immunodeficiency virus 1", "assay": "Antiviral activity against HIV1 3B infected in human MT4 cells at 50 to 100 times antiviral EC50 added 1 to 25 hrs post infection assessed as time required for loss of inhibition of viral replication measured at 30 hrs post infection by p24 ELISA method", "format": "functional"}, "MDCK-II [2]": {"system": "MDCK-II", "assay": "Inhibition of human P-gp expressed in MDCK2-MDR1 cells assessed as reduction in calcien-AM efflux at 1 uM incubated for 20 mins by fluorimetry relative to control", "format": "cell-based", "method_in_brief": "(§1)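 P-gp efflux inhibition in MDR1-MDCKII cells with calcein AM substrate, tested up to 100.0 µM. Read as percentage inhibition of control.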"}, "[3]": {"target": "T1, Human immunodeficiency virus type 1 integrase (Human immunodeficiency virus 1, UniProt Q7ZJM1)", "T1 sequence (Q7ZJM1 whole entry)": "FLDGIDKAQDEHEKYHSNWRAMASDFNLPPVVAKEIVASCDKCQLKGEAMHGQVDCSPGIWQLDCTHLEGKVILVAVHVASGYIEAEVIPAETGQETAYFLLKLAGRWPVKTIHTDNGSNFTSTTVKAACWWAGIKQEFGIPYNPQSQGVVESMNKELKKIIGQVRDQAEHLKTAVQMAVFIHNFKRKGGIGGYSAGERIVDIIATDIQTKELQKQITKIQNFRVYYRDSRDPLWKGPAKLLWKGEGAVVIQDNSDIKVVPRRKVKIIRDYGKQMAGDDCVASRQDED", "assay": "Inhibition of HIV1 integrase strand transfer activity using 5'[digoxigenin]-GACCCTTTTAGTCAGTGTGGAAAATCTCTAGCA-3' as substrate incubated for 1 hr by ELISA", "method_in_brief": "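ELISA with a 3'-biotin oligo and a 5'-digoxigenin partner oligo. Overall assay uses the full complementary oligo; strand transfer uses a precleaved oligo lacking the 3'-GT. Integrase at 160 nM final, annealed oligos 7 nM, in 10 mM MgCl2, 5 mM DTT, 20 mM HEPES pH 7.5, 0.5% PEG, 15% DMSO. Run 1 h at 37 °C, products denatured with NaOH, detected on avidin plates.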"}, "[4]": {"system": "Human immunodeficiency virus 1", "assay": "Selectivity ratio of EC50 for raltegravir resistant HIV1 harboring integrase G140S/Q148H double mutant infected in human MT4 cells to EC50 for wild type HIV1 3B infected in human MT4 cells", "format": "functional", "method_in_brief": "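MT-4 cells were infected with 100–300 CCID₅₀ of virus stock (titrated in MT-4 cells) in the presence of 5-fold serial drug dilutions. EC₅₀ is the concentration giving 50% protection against virus-induced cytopathic effect, read by MTT reduction (MT-4/MTT assay). The value is the fold-change in EC₅₀ for each mutant strain relative to the wild-type HIV-1 strain.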"}, "HepG2": {"system": "HepG2", "assay": "Cytotoxicity against human HepG2 cells assessed as increase in membrane permeability at 100 uM after 72 hrs by fluorescent image analysis relative to untreated control", "format": "cell-based", "conditions": "hepg2, 72 h"}, "[5]": {"system": "Human immunodeficiency virus 1", "assay": "Selectivity ratio of EC50 for raltegravir resistant HIV1 harboring integrase N155H mutant infected in human MT4 cells to EC50 for wild type HIV1 3B infected in human MT4 cells", "format": "functional", "method_in_brief": "(§2)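 MT-4/MTT cytopathic-effect assay in human MT-4 lymphocytes. Cells were infected with 100–300 CCID50 of each virus stock in the presence of 5-fold serial drug dilutions. The HIV-1 IIIB wild-type stock was titrated on MT-4 cells. Viability was read spectrophotometrically as formazan from MTT reduction. EC50 is the concentration giving 50% protection against CPE for each strain. Fold-change is mutant-strain EC50 relative to wild-type EC50.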"}, "[6]": {"assay": "Cytotoxicity against human HepG2 cells assessed as reduction in mitochondrial membrane potential at 30 uM after 72 hrs by fluorescent image analysis relative to untreated control", "format": "cell-based", "conditions": "read-out: INH", "method_in_brief": "(§3)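 Contract in vitro cytotoxicity panel covering cell number, intracellular free calcium, nuclear size, membrane permeability and mitochondrial membrane potential. Compounds tested at 1.0, 30.0 and 100.0 µM; values are percentage change versus untreated control, and IC50 where derived.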"}, "[7]": {"system": "Human immunodeficiency virus 1", "assay": "Antiviral activity against HIV1 3B infected in human MT4 cells assessed as reduction in virus-induced cytopathic effect by MTT assay", "format": "functional, organism-based", "conditions": "Human immunodeficiency virus 1, 3B", "method_in_brief": "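MT-4 cells infected with 100-300 CCID50 of HIV-1 IIIB, in the presence of 5-fold serial dilutions of compound. Cytopathic effect read by MTT reduction to formazan, measured spectrophotometrically. EC50 is the concentration giving 50% protection against virus-induced CPE.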"}, "hERG (KCNH2)": {"target": "hERG (KCNH2) (Homo sapiens, UniProt Q12809)", "sequence (Q12809 whole entry)": "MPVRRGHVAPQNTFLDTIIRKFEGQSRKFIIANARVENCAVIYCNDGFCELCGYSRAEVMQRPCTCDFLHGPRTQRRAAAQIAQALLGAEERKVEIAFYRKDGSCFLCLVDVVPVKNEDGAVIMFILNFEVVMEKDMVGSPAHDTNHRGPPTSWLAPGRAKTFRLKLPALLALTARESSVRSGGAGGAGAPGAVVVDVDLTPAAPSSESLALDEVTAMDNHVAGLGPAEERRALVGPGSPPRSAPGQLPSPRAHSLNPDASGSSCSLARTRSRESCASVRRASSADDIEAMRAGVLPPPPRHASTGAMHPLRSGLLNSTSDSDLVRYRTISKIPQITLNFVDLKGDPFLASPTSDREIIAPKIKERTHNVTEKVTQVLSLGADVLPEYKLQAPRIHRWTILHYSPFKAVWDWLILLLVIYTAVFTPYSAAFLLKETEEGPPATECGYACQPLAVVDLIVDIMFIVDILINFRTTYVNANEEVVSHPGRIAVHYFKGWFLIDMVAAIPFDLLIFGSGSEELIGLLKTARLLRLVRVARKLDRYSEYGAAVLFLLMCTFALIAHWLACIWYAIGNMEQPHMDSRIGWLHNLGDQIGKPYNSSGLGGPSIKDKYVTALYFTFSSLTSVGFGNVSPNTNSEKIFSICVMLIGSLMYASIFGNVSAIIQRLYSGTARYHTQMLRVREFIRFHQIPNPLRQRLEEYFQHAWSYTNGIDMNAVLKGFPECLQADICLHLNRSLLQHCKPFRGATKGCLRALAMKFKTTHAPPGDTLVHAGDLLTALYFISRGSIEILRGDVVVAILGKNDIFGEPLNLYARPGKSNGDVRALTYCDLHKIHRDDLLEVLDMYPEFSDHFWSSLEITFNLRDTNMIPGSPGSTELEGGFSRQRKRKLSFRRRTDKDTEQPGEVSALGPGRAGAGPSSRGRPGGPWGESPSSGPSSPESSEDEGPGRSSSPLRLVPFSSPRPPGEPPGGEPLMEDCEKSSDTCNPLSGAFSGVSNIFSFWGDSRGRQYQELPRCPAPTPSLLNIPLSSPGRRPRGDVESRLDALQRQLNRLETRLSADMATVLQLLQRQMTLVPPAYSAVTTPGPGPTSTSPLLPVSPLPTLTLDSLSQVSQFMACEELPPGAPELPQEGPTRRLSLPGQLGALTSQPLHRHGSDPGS", "assay": "in vitro", "conditions": "CHO-K1 cells expressing human ERG"}, "[8]": {"assay": "Plasma protein binding in human assessed as drug recovery at 10 uM incubated for 4 hrs by equilibrium dialysis method", "format": "ADME, cell-free", "conditions": "read-out: Drug recovery", "method_in_brief": "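Human plasma protein binding, given as percent bound and percent recovery, in a standard contract assay.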"}, "[9]": {"target": "T1, Human immunodeficiency virus type 1 integrase", "assay": "Inhibition of HIV1 integrase 3'-processing activity using 5'-ACTGCTAGAGATTTTCCACACTGACTAAAAGGGTC-[biotin]3' as substrate incubated for 1 hr by ELISA"}, "[10]": {"assay": "Apparent permeability coefficient in human Caco2 cells at pH 6.5/7.4 at 10 uM", "format": "ADME, cell-based", "conditions": "Caco-2, pH 6.5", "method_in_brief": "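A-to-B permeability measured in Caco-2 monolayers at pH 6.5/7.4, reported as Papp. Standard contract assay.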"}, "[11]": {"assay": "Partition coefficient , log D of the compound in n-octanol/PBS at pH 7.4", "format": "physicochemical", "method_in_brief": "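Log D measured by n-octanol/PBS partition at pH 7.4, in a standard contract assay.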"}, "CYP2C9": {"target": "CYP2C9 (Homo sapiens, UniProt P11712)", "sequence (P11712 whole entry, canonical isoform)": "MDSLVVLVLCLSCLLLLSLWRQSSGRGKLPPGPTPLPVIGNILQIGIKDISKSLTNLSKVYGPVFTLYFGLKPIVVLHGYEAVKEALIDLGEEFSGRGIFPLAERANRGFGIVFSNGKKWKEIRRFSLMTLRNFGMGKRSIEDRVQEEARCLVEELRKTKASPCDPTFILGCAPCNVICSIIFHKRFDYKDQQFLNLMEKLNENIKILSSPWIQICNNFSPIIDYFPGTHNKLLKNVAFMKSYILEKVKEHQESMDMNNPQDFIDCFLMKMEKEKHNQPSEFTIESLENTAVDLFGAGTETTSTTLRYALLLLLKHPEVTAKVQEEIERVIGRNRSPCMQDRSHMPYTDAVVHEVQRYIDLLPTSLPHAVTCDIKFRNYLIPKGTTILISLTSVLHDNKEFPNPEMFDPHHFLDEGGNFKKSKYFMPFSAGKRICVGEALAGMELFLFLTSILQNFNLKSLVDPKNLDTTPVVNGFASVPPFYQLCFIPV", "assay": "Inhibition of human recombinant CYP2C9 using MFC as substrate at 10 uM incubated for 40 mins by fluorimetry relative to control", "format": "ADME", "conditions": "recombinant CYP2C9, probe MFC", "method_in_brief": "(§4)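 Recombinant CYP isoforms, each with its fluorogenic substrate: CYP1A2 and CYP2C19 with CEC, CYP2C9 and CYP2D6 with MFC, CYP3A4 with BFC. Read as percentage inhibition of control, standard contract assays.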"}, "[12]": {"assay": "Cytotoxicity against human HepG2 cells assessed as reduction in cell number at 30 uM after 72 hrs by fluorescent image analysis relative to untreated control", "format": "cell-based", "conditions": "read-out: INH", "method_in_brief": "as §3"}, "MDCK-II [13]": {"system": "MDCK-II", "assay": "Inhibition of human P-gp expressed in MDCK2-MDR1 cells assessed as reduction in calcien-AM efflux at 30 uM incubated for 20 mins by fluorimetry relative to control", "format": "cell-based", "method_in_brief": "as §1"}, "[14]": {"assay": "Cytotoxicity against human HepG2 cells assessed as reduction in mitochondrial membrane potential at 100 uM after 72 hrs by fluorescent image analysis relative to untreated control", "format": "cell-based", "conditions": "read-out: INH", "method_in_brief": "as §3"}, "[15]": {"system": "Human immunodeficiency virus 1", "assay": "Selectivity ratio of EC50 for raltegravir resistant HIV1 harboring integrase Q148H mutant infected in human MT4 cells to EC50 for wild type HIV1 3B infected in human MT4 cells", "format": "functional", "method_in_brief": "as §2"}, "[16]": {"assay": "Aqueous solubility in PBS at pH 7.4", "format": "physicochemical", "method_in_brief": "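Aqueous solubility measured in PBS, pH 7.4, in a standard contract assay.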"}, "CYP2D6": {"target": "CYP2D6 (Homo sapiens, UniProt P10635)", "sequence (P10635 whole entry)": "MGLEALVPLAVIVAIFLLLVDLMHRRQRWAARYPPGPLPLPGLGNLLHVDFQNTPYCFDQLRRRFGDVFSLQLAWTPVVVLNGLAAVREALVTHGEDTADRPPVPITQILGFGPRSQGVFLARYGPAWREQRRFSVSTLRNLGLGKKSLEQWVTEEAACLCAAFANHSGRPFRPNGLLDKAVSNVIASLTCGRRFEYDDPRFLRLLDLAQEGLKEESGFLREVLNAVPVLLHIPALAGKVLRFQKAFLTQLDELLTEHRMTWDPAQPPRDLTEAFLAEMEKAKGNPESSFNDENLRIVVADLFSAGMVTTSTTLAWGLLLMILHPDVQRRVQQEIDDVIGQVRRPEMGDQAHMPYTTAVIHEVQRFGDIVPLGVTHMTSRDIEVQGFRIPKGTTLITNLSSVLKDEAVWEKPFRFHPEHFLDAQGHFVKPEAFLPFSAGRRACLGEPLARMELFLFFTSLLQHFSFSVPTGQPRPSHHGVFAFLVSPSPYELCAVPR", "assay": "Inhibition of human recombinant CYP2D6 using MFC as substrate at 10 uM incubated for 40 mins by fluorimetry relative to control", "format": "ADME", "conditions": "recombinant CYP2D6, probe MFC", "method_in_brief": "as §4"}, "[17]": {"assay": "Cytotoxicity against human HepG2 cells assessed as reduction in mitochondrial membrane potential at 1 uM after 72 hrs by fluorescent image analysis relative to untreated control", "format": "cell-based", "conditions": "read-out: INH", "method_in_brief": "as §3"}, "[18]": {"assay": "Cytotoxicity against human HepG2 cells assessed as reduction in cell number at 100 uM after 72 hrs by fluorescent image analysis relative to untreated control", "format": "cell-based", "conditions": "read-out: INH", "method_in_brief": "as §3"}, "CYP3A4": {"target": "CYP3A4 (Homo sapiens, UniProt P08684)", "sequence (P08684 whole entry)": "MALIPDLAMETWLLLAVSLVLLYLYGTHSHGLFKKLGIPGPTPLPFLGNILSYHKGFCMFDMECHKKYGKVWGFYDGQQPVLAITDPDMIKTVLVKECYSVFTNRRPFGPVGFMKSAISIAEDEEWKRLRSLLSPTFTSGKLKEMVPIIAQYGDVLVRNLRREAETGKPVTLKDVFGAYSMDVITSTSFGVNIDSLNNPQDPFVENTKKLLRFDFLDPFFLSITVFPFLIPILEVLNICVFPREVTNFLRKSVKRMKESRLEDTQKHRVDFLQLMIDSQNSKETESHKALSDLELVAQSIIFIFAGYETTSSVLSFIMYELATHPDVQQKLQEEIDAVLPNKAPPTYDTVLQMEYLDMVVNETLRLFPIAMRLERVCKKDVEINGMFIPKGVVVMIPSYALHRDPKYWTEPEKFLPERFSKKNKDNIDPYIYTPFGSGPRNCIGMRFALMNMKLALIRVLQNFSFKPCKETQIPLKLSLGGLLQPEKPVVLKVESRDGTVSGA", "assay": "Inhibition of human recombinant CYP3A4 using BFC as substrate at 10 uM incubated for 30 mins by fluorimetry relative to control", "format": "ADME", "conditions": "recombinant CYP3A4, probe BFC", "method_in_brief": "as §4"}, "MDCK-II [19]": {"system": "MDCK-II", "assay": "Inhibition of human P-gp expressed in MDCK2-MDR1 cells assessed as reduction in calcien-AM efflux at 100 uM incubated for 20 mins by fluorimetry relative to control", "format": "cell-based", "method_in_brief": "as §1"}}, "note": "Active and inactive are the calls of the source. No cut-off for these calls is given here.", "data": [{"smiles": "CCCCCCNC(=O)C1C(=O)N(O)C(=O)c2ccccc21", "note": "(centres undefined)", "values": [{"measurement": "Activity", "setting": "[1]", "result": "Active"}, {"measurement": "inhibition", "setting": "MDCK-II [2]", "result": -5.5, "unit": "%"}, {"measurement": "IC50", "setting": "[3]", "result": 195, "unit": "nM"}, {"measurement": "Ratio EC50", "setting": "[4]", "result": 1}, {"measurement": "Activity", "setting": "HepG2", "result": 23.6, "unit": "%"}, {"measurement": "Ratio EC50", "setting": "[5]", "result": 1}, {"measurement": "cytotoxicity at 72 h, 30 µM", "setting": "[6]", "result": 5.1, "unit": "%"}, {"measurement": "EC50", "setting": "[7]", "result": 2700, "unit": "nM"}, {"measurement": "inhibition at 5 min, 1 µM", "setting": "hERG (KCNH2)", "result": 12.2, "unit": "%"}, {"measurement": "recovery at 4 h, 10 µM", "setting": "[8]", "result": 93.2, "unit": "%"}, {"measurement": "IC50", "setting": "[9]", "result": 510, "unit": "nM"}, {"measurement": "Papp at 10 µM", "setting": "[10]", "result": 24.6, "unit": "×10⁻⁶ cm/s"}, {"measurement": "logD", "setting": "[11]", "result": 1.26}, {"measurement": "inhibition at 40 min, 10 µM", "setting": "CYP2C9", "result": 25.3, "unit": "%"}, {"measurement": "cytotoxicity at 72 h, 30 µM", "setting": "[12]", "result": 4.9, "unit": "%"}, {"measurement": "inhibition", "setting": "MDCK-II [13]", "result": 2, "unit": "%"}, {"measurement": "cytotoxicity at 72 h, 100 µM", "setting": "[14]", "result": 33.9, "unit": "%"}, {"measurement": "Ratio EC50", "setting": "[15]", "result": 1}, {"measurement": "solubility", "setting": "[16]", "result": 160, "unit": "µM"}, {"measurement": "inhibition at 40 min, 10 µM", "setting": "CYP2D6", "result": 24.6, "unit": "%"}, {"measurement": "cytotoxicity at 72 h, 1 µM", "setting": "[17]", "result": 5.7, "unit": "%"}, {"measurement": "cytotoxicity at 72 h, 100 µM", "setting": "[18]", "result": 25.3, "unit": "%"}, {"measurement": "inhibition at 0.5 h, 10 µM", "setting": "CYP3A4", "result": 42, "unit": "%"}, {"measurement": "inhibition", "setting": "MDCK-II [19]", "result": 5.3, "unit": "%"}]}]}
